Measured values: ChEMBL document CHEMBL1944539, “Design, synthesis, and biological evaluation of potent quinoline and pyrroloquinoline ammosamide analogues as inhibitors of quinone reductase 2” (J Med Chem, 2012)
The source made the active and inactive calls. The calls are words filed in the database; no cut-off is given here.

How the values were obtained:
[1] = target: T1, Ribosyldihydronicotinamide dehydrogenase [quinone] (Homo sapiens, UniProt P16083); assay: (§1) Inhibition of human quinone reductase 2 using NMeH as substrate by MTT assay
T1 sequence (P16083 whole entry): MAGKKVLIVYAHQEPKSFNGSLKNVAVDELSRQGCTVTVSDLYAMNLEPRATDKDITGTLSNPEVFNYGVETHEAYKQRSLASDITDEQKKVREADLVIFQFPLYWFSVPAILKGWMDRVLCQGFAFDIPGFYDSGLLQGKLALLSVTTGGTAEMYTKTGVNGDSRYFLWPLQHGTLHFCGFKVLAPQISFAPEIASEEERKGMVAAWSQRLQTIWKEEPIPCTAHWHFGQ
Method in brief: (§2)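 Human QR2 (12 nM) with 25 μM NMeH and 200 μM MTT in 100 mM NaCl, 50 mM Tris pH 7.5, 0.1% Triton X-100, 23 °C; reactions started by enzyme. Formazan formation read at 612 nm; initial rates from ε 11,300 M-1cm-1. Inhibitor at varying concentrations, triplicate; IC50 from % inhibition versus zero-inhibitor control.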

[2] = target: T2, Ribosyldihydronicotinamide dehydrogenase [quinone] (Homo sapiens) (UniProt P16083); assay: Inhibition of human quinone reductase 2 using NMeH as substrate by MTT assay relative to control
T2 sequence (whole entry): T1 sequence (P16083 whole entry)

[3] = test system: HOP-62; assay: Cytotoxicity against human HOP62 cells assessed as cell growth at 10 uM; type: cell-based; conditions: hop-62, 10 µM
Method in brief: (§3)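 Cells exposed to compound at a single concentration; read-out is growth percent relative to untreated control cultures.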

[4] = test system: HCT-116; assay: Cytotoxicity against human HCT116 cells assessed as cell growth at 10 uM; type: cell-based; conditions: hct-116, 10 µM; method in brief: as §3
[5] = test system: SF-539; assay: Cytotoxicity against human SF539 cells assessed as cell growth at 10 uM; type: cell-based; conditions: sf-539, 10 µM; method in brief: as §3
[6] = test system: UACC-62; assay: Cytotoxicity against human UACC62 cells assessed as cell growth at 10 uM; type: cell-based; conditions: uacc-62, 10 µM; method in brief: as §3
[7] = test system: OVCAR-3; assay: Cytotoxicity against human OVCAR3 cells assessed as cell growth at 10 uM; type: cell-based; conditions: ovcar-3, 10 µM; method in brief: as §3
[8] = test system: SN12C; assay: Cytotoxicity against human SN12C cells assessed as cell growth at 10 uM; type: cell-based; method in brief: as §3
[9] = test system: DU-145; assay: Cytotoxicity against human DU145 cells assessed as cell growth at 10 uM; type: cell-based; conditions: du-145, 10 µM; method in brief: as §3
[10] = test system: MCF7; assay: Cytotoxicity against human MCF7 cells assessed as cell growth at 10 uM; type: cell-based; conditions: mcf7, 10 µM; method in brief: as §3
[11] = target: T2, Ribosyldihydronicotinamide dehydrogenase [quinone] (Homo sapiens); assay: Ratio of IC50 for ammosamide B to compound IC50 for human quinone reductase 2 using NMeH as substrate by MTT assay
[12] = target: T2, Ribosyldihydronicotinamide dehydrogenase [quinone] (Homo sapiens); assay: as §1; method in brief: as §2

COC(=O)c1cc(C(N)=O)nc2cc(N)cc(Cl)c12
IC50 [1]: 1.1 µM
Imax [2]: 75.5%
Activity [3]: 109.87%
Activity [4]: 98.84%
Activity [5]: 104.82%
Activity [6]: 102.96%
Activity [7]: 110.07%
Activity [8]: 102.63%
Activity [9]: 105.75%
Activity [10]: 97.23%

COC(=O)c1cc2c3c(n1)C(=O)C(=O)C(Cl)=C3N(C)C2=O
Activity [3]: 110.6%
Activity [4]: 104.56%
Activity [5]: 106.99%
Activity [6]: 96.96%
Activity [7]: 123.43%
Activity [8]: 102.66%
Activity [9]: 112.19%
Activity [10]: 94.99%

NC(=O)c1cc(C(N)=O)c2cc(I)c(N)cc2n1
IC50 [1]: 1.5 µM
Imax [2]: 64%

CN1C(=O)c2cc(C(N)=O)nc3c(Cl)cc(Cl)c1c23
IC50 [1]: 5.8 µM
Imax [2]: 46.3%
Activity [3]: 105.32%
Activity [4]: 107%
Activity [5]: 104.34%
Activity [6]: 90.84%
Activity [7]: 108.21%
Activity [8]: 101.49%
Activity [9]: 97.82%
Activity [10]: 96.11%

COC(=O)c1cc(C(=O)OC)c2c(Cl)cc(N)c(Cl)c2n1
IC50 [1]: 5.6 µM
Imax [2]: 91.1%
Activity [3]: 104.53%
Activity [4]: 100.36%
Activity [5]: 99.06%
Activity [6]: 97.93%
Activity [7]: 109.55%
Activity [8]: 99.49%
Activity [9]: 108.85%
Activity [10]: 100.27%

CNc1c(Cl)c(N)c2c3c(cc(C(N)=O)nc13)C(=O)N2C
IC50 [1]: 0.0041 µM
Imax [2]: 102%
Ratio IC50 [11]: > 10

COC(=O)C1CC(O)(C(=O)OC)c2c(N)c(Cl)cc(Cl)c2N1 (centres undefined)
inhibition [12]: inactive

COC(=O)c1cc(C(N)=O)nc2cc(N)c(I)cc12
IC50 [1]: 1.5 µM
Imax [2]: 83.9%

COC(=O)c1cc(C(N)=O)nc2cc(N(C)C)cc(Cl)c12
IC50 [1]: 1.6 µM
Imax [2]: 80.5%

COC(=O)c1cc(C(N)=O)nc2cc(N)c(N)c(Cl)c12
IC50 [1]: 0.15 µM
Imax [2]: 89.7%

COC(=O)c1cc(C(N)=O)nc2cc(NC(C)=O)cc(Cl)c12
IC50 [1]: 9 µM
Imax [2]: 96%
Activity [3]: 103.41%
Activity [4]: 104.18%
Activity [5]: 107.48%
Activity [6]: 108.54%
Activity [7]: 120.2%
Activity [8]: 109%
Activity [9]: 124.6%
Activity [10]: 89.58%

COC(=O)c1cc(C(=O)OC)c2c(Cl)cc(N)cc2n1
IC50 [1]: 3.3 µM
Imax [2]: 87.9%
Activity [3]: 108.99%
Activity [4]: 108.2%
Activity [5]: 117.31%
Activity [6]: 101.7%
Activity [7]: 106.32%
Activity [8]: 102.78%
Activity [9]: 108.11%
Activity [10]: 105.75%

CN1C(=O)c2cc(C(=O)NCc3ccccc3)nc3c(Cl)cc(Cl)c1c23
IC50 [1]: 7.8 µM
Imax [2]: 44.8%
Activity [3]: 113.2%
Activity [4]: 103.06%
Activity [5]: 97.49%
Activity [6]: 101.93%
Activity [7]: 103.52%
Activity [8]: 107.48%
Activity [9]: 104.81%
Activity [10]: 95.79%

COC(=O)c1cc(C(=O)OC)c2c(Cl)cc(N(C)C)cc2n1
IC50 [1]: 4 µM
Imax [2]: 92.2%
Activity [3]: 114.23%
Activity [4]: 104.18%
Activity [5]: 100.61%
Activity [6]: 109.82%
Activity [7]: 115.27%
Activity [8]: 113.39%
Activity [9]: 138.91%
Activity [10]: 78.61%

CN(C)C(=O)c1cc2c3c(c(Cl)cc(Cl)c3n1)N(C)C2=O
IC50 [1]: 25.2 µM
Imax [2]: 31.5%
Activity [3]: 118.26%
Activity [4]: 102.47%
Activity [5]: 101.43%
Activity [6]: 110.63%
Activity [7]: 126.09%
Activity [8]: 106.07%
Activity [9]: 127.34%
Activity [10]: 122.71%

COC(=O)c1cc(C(=O)OC)c2c(Cl)cc(NC(C)=O)cc2n1
IC50 [1]: > 100 µM
Activity [3]: 112.21%
Activity [4]: 103.44%
Activity [5]: 109.23%
Activity [6]: 112.51%
Activity [7]: 124.69%
Activity [8]: 109.64%
Activity [9]: 112.18%
Activity [10]: 100.11%

COC(=O)c1cc(C(=O)OC)c2c(N)c(Cl)cc(Cl)c2n1
IC50 [1]: 22.1 µM
Imax [2]: 36.6%

COC(=O)c1cc(C(=O)OC)c2c(Cl)c(N)c(N)cc2n1
IC50 [1]: 0.24 µM
Imax [2]: 85.7%

COC(=O)C1CC2(O)C(=O)Nc3c(Cl)cc(Cl)c(c32)N1 (centres undefined)
inhibition [12]: inactive

CN1C(=O)c2cc(C(N)=O)nc3c(N)c(Cl)c(N)c1c23 [AMMOSAMIDE B]
IC50 [1]: 0.061 µM
Imax [2]: 90.3%
Activity [3]: 96.95%
Activity [4]: 101.05%
Activity [5]: 88.22%
Activity [6]: 100.09%
Activity [7]: 115.24%
Activity [8]: 98.89%
Activity [9]: 114.59%
Activity [10]: 98.04%
